From ChEMBL document CHEMBL1149323, “Synthesis and evaluation of dihydropyrroloquinolines that selectively antagonize P-glycoprotein” (J Med Chem, 2004)
Several values for one entry are separate records, joined by “and”; a condition that tells them apart may be missing. Identical values can stand only once.

Columns and labels:
MCF-7 (Homo sapiens) = test: Toxicity against MCF-7 cells
[1] = Compound was evaluated for broad range of antagonistic activity against multi drug resistance-related protein (MRP) value expressed as IC20; type: functional; design: unit not given here
[2] = target: T1, ATP-dependent translocase ABCB1 (Homo sapiens, UniProt P08183); test: Compound was evaluated for broad range of antagonistic activity against P-glycoprotein (Pgp) value expressed as IC20; type: functional
T1 sequence (P08183 whole entry): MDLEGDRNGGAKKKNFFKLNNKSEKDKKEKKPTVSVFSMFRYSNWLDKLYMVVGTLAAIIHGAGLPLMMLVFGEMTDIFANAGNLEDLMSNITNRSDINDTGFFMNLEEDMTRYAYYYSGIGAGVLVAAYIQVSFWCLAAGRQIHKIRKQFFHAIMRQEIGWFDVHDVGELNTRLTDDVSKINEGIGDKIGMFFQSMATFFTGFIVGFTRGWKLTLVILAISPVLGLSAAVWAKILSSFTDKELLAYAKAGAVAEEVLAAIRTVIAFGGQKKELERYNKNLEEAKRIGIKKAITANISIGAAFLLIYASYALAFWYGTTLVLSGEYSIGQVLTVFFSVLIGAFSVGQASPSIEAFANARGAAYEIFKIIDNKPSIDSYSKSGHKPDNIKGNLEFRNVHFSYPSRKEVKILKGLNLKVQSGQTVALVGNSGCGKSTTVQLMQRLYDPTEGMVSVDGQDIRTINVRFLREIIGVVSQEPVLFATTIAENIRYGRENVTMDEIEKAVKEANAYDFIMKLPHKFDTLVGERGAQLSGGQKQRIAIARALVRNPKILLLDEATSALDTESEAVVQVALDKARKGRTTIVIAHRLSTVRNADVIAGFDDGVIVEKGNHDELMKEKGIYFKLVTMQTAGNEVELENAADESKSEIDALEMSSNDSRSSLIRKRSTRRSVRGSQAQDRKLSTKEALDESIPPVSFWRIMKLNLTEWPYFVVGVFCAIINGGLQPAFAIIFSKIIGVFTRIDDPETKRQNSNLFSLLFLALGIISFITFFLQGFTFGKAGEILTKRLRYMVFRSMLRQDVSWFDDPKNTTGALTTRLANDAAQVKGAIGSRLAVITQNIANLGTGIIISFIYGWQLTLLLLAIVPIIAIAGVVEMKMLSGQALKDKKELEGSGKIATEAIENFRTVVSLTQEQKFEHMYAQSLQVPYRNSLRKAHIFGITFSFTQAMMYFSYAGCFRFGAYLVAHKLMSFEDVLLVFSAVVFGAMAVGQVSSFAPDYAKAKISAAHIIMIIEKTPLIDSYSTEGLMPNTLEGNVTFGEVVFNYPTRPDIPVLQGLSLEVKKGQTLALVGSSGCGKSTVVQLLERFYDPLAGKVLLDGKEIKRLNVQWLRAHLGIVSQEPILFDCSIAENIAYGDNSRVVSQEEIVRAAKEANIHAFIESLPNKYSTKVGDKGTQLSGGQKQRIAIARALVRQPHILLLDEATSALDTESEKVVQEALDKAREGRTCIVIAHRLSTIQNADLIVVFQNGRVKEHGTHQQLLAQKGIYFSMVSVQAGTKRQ

[3] = Ratio of the Pgp to that of MRP1 was determined; type: functional
MCF7 = test: Toxicity was determined against of MCF-7 cells at a dose of 10 ug/mL; type: cell-based; conditions: human
Outline: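 Drug-sensitive MCF-7 cells exposed to 10 μg/mL compound for 48 h, in triplicate, with 1% ethanol solvent controls. Percentage of cells killed = percentage decrease in sulforhodamine B binding (570 nm) relative to control cultures.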

[4] = target: Multidrug resistance-associated protein 1 (Homo sapiens, UniProt P33527); test: MRP1 antagonism was determined percentage of MCF-7/VP cells surviving in the absence of vincristine/percentage of MCF-7/VP cells surviving in the presence of vincristine; type: functional
Sequence of Multidrug resistance-associated protein 1 (P33527 whole entry): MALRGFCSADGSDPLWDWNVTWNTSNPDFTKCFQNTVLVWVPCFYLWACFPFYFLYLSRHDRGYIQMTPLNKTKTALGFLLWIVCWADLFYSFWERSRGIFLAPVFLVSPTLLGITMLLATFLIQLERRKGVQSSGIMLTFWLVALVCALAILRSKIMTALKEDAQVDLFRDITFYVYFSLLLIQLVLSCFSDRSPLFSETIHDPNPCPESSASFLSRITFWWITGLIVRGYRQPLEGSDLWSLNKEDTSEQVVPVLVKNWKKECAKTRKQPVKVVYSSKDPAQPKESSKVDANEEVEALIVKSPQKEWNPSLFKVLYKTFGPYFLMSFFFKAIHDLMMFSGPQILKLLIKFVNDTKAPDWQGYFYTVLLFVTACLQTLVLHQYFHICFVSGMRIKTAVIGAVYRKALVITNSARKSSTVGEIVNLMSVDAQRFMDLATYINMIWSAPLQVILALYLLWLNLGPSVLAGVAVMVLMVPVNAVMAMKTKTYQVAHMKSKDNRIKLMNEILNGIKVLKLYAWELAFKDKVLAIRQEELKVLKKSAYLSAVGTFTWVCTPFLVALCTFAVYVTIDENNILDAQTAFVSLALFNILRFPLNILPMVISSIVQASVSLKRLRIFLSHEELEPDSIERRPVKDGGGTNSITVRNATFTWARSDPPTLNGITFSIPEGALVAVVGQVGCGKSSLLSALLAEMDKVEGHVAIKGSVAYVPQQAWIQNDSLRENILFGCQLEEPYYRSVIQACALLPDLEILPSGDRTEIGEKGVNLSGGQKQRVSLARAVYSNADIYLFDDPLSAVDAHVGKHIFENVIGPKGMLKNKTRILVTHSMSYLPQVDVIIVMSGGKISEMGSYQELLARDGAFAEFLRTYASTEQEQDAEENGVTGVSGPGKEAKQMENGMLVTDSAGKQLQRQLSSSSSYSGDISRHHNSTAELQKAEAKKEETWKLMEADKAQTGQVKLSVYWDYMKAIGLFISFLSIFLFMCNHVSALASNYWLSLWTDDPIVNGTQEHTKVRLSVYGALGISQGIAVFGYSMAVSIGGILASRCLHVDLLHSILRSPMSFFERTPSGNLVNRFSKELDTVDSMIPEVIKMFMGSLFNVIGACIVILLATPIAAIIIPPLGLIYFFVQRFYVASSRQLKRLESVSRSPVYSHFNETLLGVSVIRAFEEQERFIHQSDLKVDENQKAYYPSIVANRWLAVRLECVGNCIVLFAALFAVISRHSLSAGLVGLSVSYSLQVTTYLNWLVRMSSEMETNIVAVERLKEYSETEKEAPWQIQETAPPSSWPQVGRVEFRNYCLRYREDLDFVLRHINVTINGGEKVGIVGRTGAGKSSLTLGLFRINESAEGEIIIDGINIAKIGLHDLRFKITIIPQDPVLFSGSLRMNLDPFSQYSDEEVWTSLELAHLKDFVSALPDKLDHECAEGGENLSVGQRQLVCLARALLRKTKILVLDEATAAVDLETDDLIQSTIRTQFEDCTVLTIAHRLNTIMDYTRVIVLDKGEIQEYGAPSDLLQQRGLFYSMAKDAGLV
Outline: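 MCF-7/VP cells in RPMI 1640 with 10% FBS. Modulator at 10 μg/mL tested with or without 1 nM vincristine for 48 h, in triplicate. Sulforhodamine B read-out at 570 nm. Score = % survival without vincristine / % survival with vincristine; a score above 1.0 indicates chemosensitization.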

[5] = target: T1, ATP-dependent translocase ABCB1; test: Pgp antagonism was determined percentage of NCI/ADR cells surviving in the absence of vinblastine/percentage of NCI/ADR cells surviving in the presence of vinblastine; type: functional, cell-based
Outline: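 Modulator at 10 μg/mL tested with or without 50 nM vinblastine for 48 h, in triplicate. Survival read by sulforhodamine B at 570 nm against ethanol (1%) controls. Score = % survival without vinblastine / % survival with vinblastine.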

Mus musculus [6] = test: In vivo tumor growth inhibition in mice when […] at a day 1; type: functional
Outline: (§1)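 Balb/c female mice, 6–8 weeks old, with 10^6 JC murine mammary adenocarcinoma cells injected subcutaneously in the right hind quarter. Treatment began once tumors were palpable (day 1), five mice per group. Dosing on days 1, 5 and 9: 100 mg/kg i.p. PGP-4008·HCl with or without 5 mg/kg doxorubicin. Caliper volumes calculated as (L×W²)/2 through day 15; unpaired t-test with Welch correction.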

Mus musculus [7] = test: In vivo tumor growth inhibition in mice when administered […] at a day 9; type: functional
Outline: as §1

Mus musculus [8] = test: In vivo tumor growth inhibition in mice when […] at a day 15; type: functional
Outline: as §1

Mus musculus [9] = test: In vivo tumor growth inhibition in mice when administered subcutaneously at a day 5; type: functional; conditions: in the assay text read “intraperitoneally” for “subcutaneously”
Outline: as §1

Mus musculus [10] = test: In vivo tumor growth inhibition in mice when administered […] at a day 12; type: functional
Outline: as §1

Structure (SMILES) | Ratio [3] | Toxicity (MCF7) | Ratio [4] | Ratio [5] | further results
O=C(Nc1c2c(nc3ccccc13)N(Cc1ccccc1)CC2)c1c(F)cccc1C(F)(F)F |  |  |  |  | Toxicity (MCF-7 (Homo sapiens)): 13 µM; Activity [1]: 0.9; Activity [2]: 2.5
CN1CCc2c1nc1ccccc1c2NC(=O)Cc1ccccc1 | 5.6 |  |  |  | 
CCN(CC)CC(=O)Nc1c2c(nc3ccccc13)N(C)CC2 | 5 | 30% | 1.2 | 6 | 
CN1CCc2c1nc1ccccc1c2NC(=O)CN1CCCCC1 | 3.4 | 51% | 1.2 | 4.1 | 
Nc1c2c(nc3ccccc13)N(C1CCCCC1)CC2 | 1.3 | 97% | 0.6 | 0.8 | 
COc1cc(CNc2c3c(nc4ccccc24)N(Cc2ccccc2)CC3)cc(OC)c1 |  |  |  |  | Toxicity (MCF-7 (Homo sapiens)): 47 µM; Activity [1]: 0.9; Activity [2]: 1.4
CCC(=O)Nc1c2c(nc3ccccc13)N(C)CC2 | 1.6 |  |  |  | 
COc1cccc2c1C(=O)c1c(O)c3c(c(O)c1C2=O)C[C@@](O)(C(=O)CO)C[C@@H]3O[C@H]1C[C@H](N)[C@H](O)[C@H](C)O1.O=C(Cc1ccccc1)Nc1c2c(nc3ccccc13)N(Cc1ccccc1)CC2 |  |  |  |  | Tumor volume (Mus musculus [6]): 390 mm**3; Tumor volume (Mus musculus [7]): 520 mm**3; Tumor volume (Mus musculus [8]): 670 mm**3; Tumor volume (Mus musculus [9]): 470 mm**3; Tumor volume (Mus musculus [10]): 560 mm**3
CCN(CC)CC(=O)Nc1c2c(nc3ccccc13)N(Cc1ccccc1)CC2 | 15 | 14% | 1 | 15 | 
CN1CCc2c1nc1cc(Br)ccc1c2N | 0.8 | 94% | 1.6 | 1.3 | 
Cc1ccc2nc3c(c(N)c2c1)CCN3Cc1ccccc1 | 1.3 | 81% | 1.2 | 1.5 | 
CC(C)(C)NCC(=O)Nc1c2c(nc3ccccc13)N(Cc1ccccc1)CC2 | 13 | 29% | 0.9 | 12 | 
CN1CCN(CC(=O)Nc2c3c(nc4ccccc24)N(Cc2ccccc2)CC3)CC1 | 6.8 | 21% | 1.1 | 7.5 | 
O=C(Nc1c2c(nc3ccccc13)N(Cc1cccc(Cl)c1)CC2)C12CC3CC(CC(C3)C1)C2 | 1 | 33% | 1.2 | 1.2 | 
CN1CCc2c1nc1ccccc1c2/N=C(/c1ccccc1)N1CCCCC1 | 2.4 | 58% | 1 | 2.4 | 
CC(C)NCC(=O)Nc1c2c(nc3ccccc13)N(C)CC2 | 1.3 | 39% | 1.4 | 1.8 | 
Fc1ccc(CNc2c3c(nc4ccccc24)N(Cc2ccccc2)CC3)cc1 |  |  |  |  | Toxicity (MCF-7 (Homo sapiens)): > 65 µM; Activity [1]: 0.7; Activity [2]: 1.3
Fc1cccc(CNc2c3c(nc4ccccc24)N(Cc2ccccc2)CC3)c1 |  |  |  |  | Toxicity (MCF-7 (Homo sapiens)): > 65 µM; Activity [1]: 0.7; Activity [2]: 1.2
Nc1c2c(nc3cc(Br)ccc13)N(C1CCCCC1)CC2 | 1 | 99% | 1 | 1 | 

Structure (SMILES) | Ratio [3] | Toxicity (MCF7) | Ratio [4] | Ratio [5] | further results
Cc1ccc2c(N)c3c(nc2c1)N(Cc1ccccc1)CC3 | 0.9 and 0.7 | 77% and 98% | 1.7 and 1 | 1.6 and 0.7 | 
CN1CCc2c1nc1ccccc1c2NC(=O)C12CC3CC(CC(C3)C1)C2 | 5.2 | 29% | 0.9 | 4.7 | 
Nc1c2c(nc3cc(Br)ccc13)N(Cc1ccccc1)CC2 | 1.3 | 94% | 1.3 | 1.7 | 
Cc1cc(C)c2c(N)c3c(nc2c1)N(Cc1ccccc1)CC3 | 2.6 | 49% | 1.4 | 3.6 | 
CCCCN(CCCC)CC(=O)Nc1c2c(nc3ccccc13)N(C)CC2 | 3.2 | 50% | 1.3 | 4.2 | 
Nc1c2c(nc3ccccc13)N(Cc1ccccc1)CC2 | 3.1 | 47% | 1 | 3.1 | Toxicity (MCF-7 (Homo sapiens)): 6.2 µM; Activity [1]: 1; Activity [2]: 1
CC(C)(C)c1cc(CCC(=O)Nc2c3c(nc4ccccc24)N(Cc2ccccc2)CC3)cc(C(C)(C)C)c1O | 11 | 50% | 1.2 | 13.2 | 
O=C(Nc1c2c(nc3ccccc13)N(Cc1ccccc1)CC2)c1ccc(F)c(C(F)(F)F)c1 |  |  |  |  | Toxicity (MCF-7 (Homo sapiens)): 19 µM; Activity [1]: 0.9; Activity [2]: 4.9
O=C(Nc1c2c(nc3ccccc13)N(Cc1ccccc1)CC2)c1c(F)ccc(F)c1F |  |  |  |  | Toxicity (MCF-7 (Homo sapiens)): > 58 µM; Activity [1]: 1; Activity [2]: 3.1
O=C(CN1CCCCC1)Nc1c2c(nc3ccccc13)N(Cc1ccccc1)CC2 | 16 | 0% | 1.1 | 18 | Toxicity (MCF-7 (Homo sapiens)): 14 µM; Activity [1]: 1; Activity [2]: 9
Nc1c2c(nc3ccccc13)N(c1ccccc1)CC2 | 2.5 | 52% | 1.1 | 2.7 | 
CC(C)NCC(=O)Nc1c2c(nc3ccccc13)N(Cc1ccccc1)CC2 | 13 | 45% | 1 | 13 | 
CCOC(=O)CNc1c2c(nc3ccccc13)N(Cc1ccccc1)CC2 |  |  |  |  | Toxicity (MCF-7 (Homo sapiens)): 33 µM; Activity [1]: 0.9; Activity [2]: 0.9
CN1CCc2c1nc1ccccc1c2NC(=O)CCc1cc(C(C)(C)C)c(O)c(C(C)(C)C)c1 | 1 | 99% | 1 | 1 | 
COc1cccc2c1C(=O)c1c(O)c3c(c(O)c1C2=O)C[C@@](O)(C(=O)CO)C[C@@H]3O[C@H]1C[C@H](N)[C@H](O)[C@H](C)O1 [DOXORUBICIN] |  |  |  |  | Tumor volume (Mus musculus [6]): 430 mm**3; Tumor volume (Mus musculus [7]): 860 mm**3; Tumor volume (Mus musculus [8]): 1680 mm**3; Tumor volume (Mus musculus [9]): 520 mm**3; Tumor volume (Mus musculus [10]): 1210 mm**3
CCCCN1CCc2c1nc1cc(Br)ccc1c2N | 1.1 | 98% | 1 | 1.1 | 
CN1CCc2c1nc1ccccc1c2NC(=O)CNCCc1ccc(O)cc1 | 1.2 | 21% | 1.4 | 1.7 | 
CN1CCc2c1nc1ccccc1c2NC(=O)CNC(C)(C)C | 2.7 | 28% | 1.2 | 3.2 | 
